Molecular target: cAMP and cAMP-inhibited cGMP 3',5'-cyclic phosphodiesterase 10A (Homo sapiens, UniProt Q9Y233)
Experiment: Inhibition of human full length PDE10A2 expressed in African green monkey COS7 cells using [3H]cGMP as substrate preincubated for 30 mins followed by substrate addition measured after 60 mins by scintillation proximity assay
Format: cell-based, COS-7
Outline: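 Full-length human PDE10A2 from transfected COS-7 cells, held at -70 °C. [³H]cGMP added, 60 min at rt, stopped with yttrium SPA beads containing ZnSO₄. Counted after ≥120 min settling. Inhibition set against DMSO (0%) and 10 µM papaverine (100%) wells. Duplicate or triplicate.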

cAMP and cAMP-inhibited cGMP 3',5'-cyclic phosphodiesterase 10A, sequence (Q9Y233 whole entry): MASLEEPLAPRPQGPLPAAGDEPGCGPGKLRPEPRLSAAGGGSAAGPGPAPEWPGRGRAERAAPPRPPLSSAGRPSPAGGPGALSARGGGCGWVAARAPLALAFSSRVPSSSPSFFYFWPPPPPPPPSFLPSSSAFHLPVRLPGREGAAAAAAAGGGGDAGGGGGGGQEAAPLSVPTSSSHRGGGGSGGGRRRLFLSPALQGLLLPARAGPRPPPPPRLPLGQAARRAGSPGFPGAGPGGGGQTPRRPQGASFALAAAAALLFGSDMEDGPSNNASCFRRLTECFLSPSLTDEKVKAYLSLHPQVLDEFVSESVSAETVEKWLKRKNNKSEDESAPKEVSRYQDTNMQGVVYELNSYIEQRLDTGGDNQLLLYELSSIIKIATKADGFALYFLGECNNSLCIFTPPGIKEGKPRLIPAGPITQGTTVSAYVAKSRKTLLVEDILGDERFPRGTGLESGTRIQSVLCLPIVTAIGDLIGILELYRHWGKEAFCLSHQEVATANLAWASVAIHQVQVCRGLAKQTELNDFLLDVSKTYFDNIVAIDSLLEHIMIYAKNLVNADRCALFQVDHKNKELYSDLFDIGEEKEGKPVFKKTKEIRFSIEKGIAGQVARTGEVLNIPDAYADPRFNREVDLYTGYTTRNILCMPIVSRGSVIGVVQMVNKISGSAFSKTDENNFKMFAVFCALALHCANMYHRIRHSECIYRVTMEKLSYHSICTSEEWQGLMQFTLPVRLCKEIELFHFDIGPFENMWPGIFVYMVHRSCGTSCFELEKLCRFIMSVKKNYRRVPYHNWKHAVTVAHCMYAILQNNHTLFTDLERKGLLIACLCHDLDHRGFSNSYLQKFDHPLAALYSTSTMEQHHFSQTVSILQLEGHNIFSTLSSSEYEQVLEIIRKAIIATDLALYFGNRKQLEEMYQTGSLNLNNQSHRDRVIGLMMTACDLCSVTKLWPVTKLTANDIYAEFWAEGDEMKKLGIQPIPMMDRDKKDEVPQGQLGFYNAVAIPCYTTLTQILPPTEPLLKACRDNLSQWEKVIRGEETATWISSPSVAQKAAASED

Structure (SMILES) | IC50 [µM]
Cn1c(CCOc2cn(CC3CC3)nc(-c3ccnn3-c3ccccc3)c2=O)nc2ccccc21 | 0.025
Cn1c(OCCOc2cn(CC3CC3)nc(-c3ccnn3-c3ccccc3)c2=O)nc2ccccc21 | 0.0041
Cn1c(CCCOc2cn(CC3CC3)nc(-c3ccnn3-c3ccccc3)c2=O)nc2ccccc21 | 0.00081
COc1cn(C2CC2)nc(-c2ccnn2-c2ccccc2)c1=O | 0.13
COc1cn(CC(F)(F)F)nc(-c2ccnn2-c2ccccc2)c1=O | 0.55
Cn1c(CCCCOc2cn(CC3CC3)nc(-c3ccnn3-c3ccccc3)c2=O)nc2ccccc21 | 0.76

Continued by falling IC50, values first:

IC50 [µM] | Structure (SMILES)
2.8 | Cn1c(COc2cn(CC3CC3)nc(-c3ccnn3-c3ccccc3)c2=O)nc2ccccc21
2.4 | COc1cn(-c2ccccc2)nc(-c2ccnn2C)c1=O
1 | COc1cn(C)nc(-c2ccnn2-c2ccccc2)c1=O
0.17 | COc1cn(CC2CC2)nc(-c2ccnn2-c2ccccc2)c1=O
0.00076 | O=c1c(OCCN2CCn3c2nc2ccccc23)cn(CC2CC2)nc1-c1ccnn1-c1ccccc1

Reference: ChEMBL document CHEMBL3813640, “Design and synthesis of potent and selective pyridazin-4(1H)-one-based PDE10A inhibitors interacting with Tyr683 in the PDE10A selectivity pocket” (Bioorg Med Chem, 2016)
